Source: PubChem BioAssay (several laboratories)
Diaph inh CS: counter-screen for diaphorase-based assays: diaphorase inhibitors and chemical oxidizers; AID 1217; actives 0.69% (n = 190,000); diaphorase resazurin-to-resorufin fluorescence, NADH, 16 min; bacterial (C. kluyveri) enzyme, not human; inhibition, % at 20 µM;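 active = primary screen inhibition at 20 µM above a set limit, cut at about 50% in these data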;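 note: plate controls were DMSO with full reaction for no effect and wells lacking NADH for full effect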
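System: Bacterial diaphorase enzyme (C. kluyveri) | Incubation: 16-min room-temperature incubation before reading | Benchmarks: No-NADH positive control and DMSO neutral control | Measured by: Resorufin fluorescence 544/590 nm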
ROMK mod: modulators of human ROMK potassium channel. P48048. Tet-inducible ROMK, thallium flux fluorescence; actives lie on both sides. B-score at 10 µM. actives 2% (n = 130,000);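 active = signal ratio slope over the read window, or its plate-corrected B-score, at least 3 SD from the plate mean, either direction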;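 note: B-score of the F/F0 ratio slope over 7 to 12 s after thallium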
Target sequence (P48048 whole entry, looked up): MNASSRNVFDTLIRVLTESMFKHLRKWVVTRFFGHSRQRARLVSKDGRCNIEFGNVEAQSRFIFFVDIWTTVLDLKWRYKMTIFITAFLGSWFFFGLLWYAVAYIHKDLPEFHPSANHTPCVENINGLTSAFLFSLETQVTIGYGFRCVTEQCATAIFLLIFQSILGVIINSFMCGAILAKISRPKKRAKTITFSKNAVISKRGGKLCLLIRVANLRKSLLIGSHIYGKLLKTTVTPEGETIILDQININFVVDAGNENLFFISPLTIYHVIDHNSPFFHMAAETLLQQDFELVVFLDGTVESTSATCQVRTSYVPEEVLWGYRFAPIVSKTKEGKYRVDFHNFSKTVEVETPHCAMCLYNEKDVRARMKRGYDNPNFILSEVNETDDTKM
WT yeast gro inh: growth inhibition of WT yeast, mitochondrial fusion screen. AID 1362. inhibition, % at 10 µM. actives 2.1% (n = 190,000). mitochondrial fusion phenotypic screen, WT strain; in the data active = inhibition above about 58%; tested in S. cerevisiae
L major viab: inhibitors of Leishmania major promastigote growth; Leishmania major promastigotes, resazurin fluorescence viability; inhibition, % at 10 µM; actives 9% (n = 200,000); AID 1063; in the data active = inhibition above about 50%;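 note: promastigotes grown with compound for 44 hours at 28 °C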
KCC2 mod: KCC2 (human) Cl- transport modulation; KCC2 cells, thallium flux FluoZin-2 fluorescence; B-score of Tl+ flux slope (higher = more flux/activation; lower = inhibition) at 10 µM; actives 2.2% (n = 190,000); AID 1456;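 active = thallium flux slope and its plate-corrected score both differing from the plate sample mean at a set confidence after two filtering rounds, in either direction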;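 note: slope of fluorescence scaled to starting intensity during 10 to 20 s after thallium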
Diaphorase act: diaphorase activation or chemical reduction counter-screen | actives 0.005% (n = 190,000) | Diaphorase/resazurin coupled assay, resorufin fluorescence, 16 min; hits give high values; 1 = vehicle wells, 0 = NADH-free wells | activation factor at 20 µM;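 active = diaphorase activity raised at least twofold by the compound at 20 µM; inactive = activation factor below 2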
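Test system: Clostridium kluyveri diaphorase, purified enzyme. Buffer or medium: 50 mM HEPES pH 7.4 buffer plus MgCl2 and Tween 20. Also added: 0.114 mM NADH and 0.1 mM resazurin, final amounts. Dosing: compound 20 µM once, DMSO 1%. Schedule: 16 min enzyme reaction, ambient temperature. Detection: fluorescence of resorufin, 544 nm excitation, 590 nm emission.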
ROMK retest: human ROMK channel modulation, retest confirmation | shares compounds with ROMK mod | ROMK thallium flux, fluorescence ratio; hits give low values | normalized thallium flux (F/F0 slope) at 10 µM | actives 54% (n = 3,000) | AID 1917;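 active = Flux at 10 µM at least 3 SD below or above vehicle control mean in one or both replicates; inconclusive = no clear call, values can overlap the other calls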
* hit, by the source's call; i = inactive; ? = inconclusive; · = not tested or not shown. Most compounds without a hit are left out; they make up all but 12% or so of the library.

SMILES	Diaph inh CS	ROMK mod	WT yeast gro inh	L major viab	KCC2 mod	Diaphorase act	ROMK retest
Cn1nc(-c2ccc(Cl)cc2)c2cc(C(=O)N3CCN(C(=O)c4ccco4)CC3)sc21	23	·	9	19	-1.5	0.8	·
CC(=O)c1ccc(-c2ccc(C(=O)N3CCCc4ccccc43)o2)cc1	16	-3.5*	44	5	-3	0.8	0.057*
CN(C)CCNC(=O)c1ccc(Sc2ccc(Br)cc2)c([N+](=O)[O-])c1	-16	-2.8*	52	100*	-0.043	1.2	0.063*
O/N=C1\CCCc2oc3c(c21)CCCC3	-12	·	7	-8	·	1.1	0.064*
COc1ccc(CNCCc2ccccc2)cc1OCC(N)=O	5	·	52	-4	·	0.9	·
N#C/C(=C\c1ccccn1)c1nc2ccccc2s1	12	-5.7*	59*	23	0.33	0.9	0.032*
Cc1ccc(S(=O)(=O)N2CCN(C(C)CC(=O)O)CC2)cc1 (stereo not given)	24	0.023	-1	0	0.36	0.8	·
O=C(CN1CCC(c2nc3ccccc3s2)CC1)NCc1ccccc1	12	-3*	24	87*	-0.18	0.9	0.073
O=C1c2ccccc2C(Nc2ccc3c(c2)OCCO3)N1Cc1ccccc1 (stereo not given)	24	·	20	48	-2.4	0.8	0.078
COC(=O)c1ccc(COc2ccc(/C=N/Nc3nc(C)cc(=O)[nH]3)cc2)cc1	·	·	·	·	-0.19	·	·
Cc1cc(C)n2ncc(/C(N)=N/OC(=O)Nc3ccc(Cl)cc3)c2n1	·	·	·	·	0.33	·	·
Clc1ccccc1-c1nnc2sc(-c3ccccn3)nn12	20	·	11	11	-1.1	0.8	0.079
N#CC(=C=[N-])c1nc2ccccc2nc1-[n+]1cccc(NC(=O)c2cccs2)c1	·	0.23	·	·	0.4	·	·
CC1Oc2ccccc2N(CC(=O)c2ccc(F)cc2)C1=O (stereo not given)	-18	-0.33	11	3	-0.5	1.2	·
CCCCOc1ccc2c(c1)/C(=C(\C(Cl)=C(Cl)Cl)[N+](=O)[O-])N2	50*	-5.6*	-11	9	-0.1	0.5	0.054*
Cc1c(CCOC(=O)C23CC4CC(CC(C)(C4)C2)C3)sc[n+]1CC(=O)c1ccccc1	7	-5.9*	21	3	0.86	0.9	0.06*
CC(C(=O)O)N1C(=O)c2ccccc2C1=O (stereo not given)	1	2.9*	-20	-5	0.3	1	0.078
C=CCn1c(COc2cccc(C)c2C)nnc1SCC(=O)N1CCN(c2ccccc2)CC1	11	·	29	12	-0.93	0.9	0.054*
COC(=O)c1[nH]c2ccc(Cl)cc2c1NC(=O)C1CC1	8	·	2	5	·	0.9	0.077
Cc1c(Cl)cccc1NC(=O)CSCC(N)=O	4	·	-21	-5	0.92	1	·
CCc1nnc(NC(=O)C2CC(=O)N(Cc3ccccc3)C2)s1 (stereo not given)	10	-0.2	-10	-12	1.4	0.9	·
COc1ccc(NC(=O)c2c(NC(=O)CCC(=O)O)sc(-c3ccccc3)c2C)cc1	1	·	-5	1	-0.88	1	0.08
CCCOc1ccc(-c2cc(C(=O)NCC3CCCO3)c3ccccc3n2)cc1 (stereo not given)	10	-4.2*	16	12	0.24	0.9	?
Nc1ccc2c(c1)nnn2-c1ccccc1	·	-0.33	·	·	0.84	·	·
CC(C)(C)c1ccc(C(=O)NCC(=O)OCc2ccc([N+](=O)[O-])cc2)cc1	13	·	10	-6	-0.053	0.9	·
SMILES	Diaph inh CS	ROMK mod	WT yeast gro inh	L major viab	KCC2 mod	Diaphorase act	ROMK retest
N#Cc1cc(C(=O)c2ccccc2O)cn(-c2nccs2)c1=O	31	-8.4*	23	-17	i	0.7	0.025*
CC(C)/C=N\NC(=O)CCCCC(=O)N/N=C/C(C)C	-8	·	1	32	-0.14	1.1	0.082
COC(=O)c1ccc(NCCc2csc(-c3ccc(C)cc3)n2)c([N+](=O)[O-])c1	8	·	3	-5	·	0.9	·
Cn1nnnc1SCC(=O)N1CCN(S(=O)(=O)c2ccc(Cl)cc2)CC1	-11	-0.18	2	-9	0.65	1.1	·
O=C(O)CC(NC(=O)CCC1CCCCC1)c1cc([N+](=O)[O-])ccc1Cl (stereo not given)	4	-0.3	8	-4	0.58	1	·
CCOC(=O)C(CC)Sc1nnc(COc2ccc(C)cc2)n1-c1ccccc1 (stereo not given)	30	-4.5*	31	29	-2.4	0.7	0.066*
Cc1ccc2cc(C#N)c(N3CCCC3)nc2c1C	16	0.32	-5	3	-0.78	0.8	·
CCOC(=O)C1=C(C)NC(=O)NC1c1cccs1 (stereo not given)	5	-0.052	-9	1	0.75	0.9	·
CC1C2C(c3ccccc3)N(C)C(=O)N(C)C2N(C)C(=O)N1C (stereo not given)	9	·	4	2	·	0.9	·
COc1ccc(-c2cc(C(F)(F)F)nc(S(C)(=O)=O)n2)cc1	13	-4.2*	-12	100*	0.19	0.9	0.055*
COc1ccc(NS(=O)(=O)c2ccc(O)c(C(=O)OCC(=O)Nc3ccc4c(c3)OCCO4)c2)cc1	-2	-0.14	-14	-8	-0.46	1	·
COc1cccc(CNC(=O)C2CCN(Cc3cnn(-c4ccccc4)c3-n3cccc3)CC2)c1	13	-3.5*	24	10	-0.16	0.9	0.055*
Fc1ccc(Nc2nc3ccccc3s2)cc1	14	2.5	15	-10	-0.088	0.9	·
CC(C)CNC(=O)c1nc(-c2ccccc2)n(-c2ccccc2)n1	-2	·	16	0	-1	1	0.074
O=C(Cn1nnc(-c2cccc(C(F)(F)F)c2)n1)NC1CCCC1	10	0.59	7	-5	0.039	0.9	·
COc1cccc(-c2cc(C(=O)Nc3cccnc3)no2)c1	10	5.9*	11	2	·	0.9	0.089
Cn1cc([N+](=O)[O-])c(C(=O)NCc2cc3cc(Cl)ccc3[nH]2)n1	6	3.4*	16	20	0.63	0.9	0.092
CC(C)OC(=O)NC(Nc1ccccc1C(=O)O)(C(F)(F)F)C(F)(F)F	·	·	·	·	0.46	·	0.076
CCc1cccc(NC(=O)c2cc(OC)c(OC)c(OC)c2)c1	7	1.3*	10	11	·	0.9	0.077
Cc1ccccc1NC(=S)NCc1ccc(Cl)cc1	16	-0.54	26	9	-0.86	0.8	·
Cc1ccc(Cn2c(=N)n(CC(O)COc3ccccc3)c3ccccc32)cc1 (stereo not given)	-8	-4.1*	33	101*	0.18	1.1	0.049*
COc1ccccc1NS(=O)(=O)c1cccc(N=C2N=C(N)c3ccccc32)c1	20	·	-27	5	0.07	0.8	0.081
C=CCNC(=O)CC(=O)N/N=C/c1ccc(C(=O)OC)cc1	8	·	-4	-6	·	0.9	·
CCOC(=O)c1cnc2c(OC)cccc2c1NCc1cccnc1	-3	-0.06	16	19	-1	1	·
